Assays:
Assay type in all cases: functional
SF-539 = experiment: Growth inhibition of human SF539 cells at 10^-5 M after 48 hrs by Sulforhodamine B assay relative to control; settings: SF-539, 48 h, read-out: GI
Method in brief: (§1)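 Single-dose primary screen at 10⁻⁵ M across 49 lines. Cells were plated 24 h beforehand, with a TCA-fixed time-zero plate, then exposed 48 h at 37 °C, 5% CO2. Cells were fixed with cold TCA, stained with SRB and read at 515 nm. Percent growth was calculated against time-zero and untreated-control absorbances.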

CCRF-CEM = experiment: Growth inhibition of human CCRF-CEM cells at 10^-5 M after 48 hrs by Sulforhodamine B assay relative to control; settings: read-out: GI
Method in brief: (§2)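 Single-dose screen at 10⁻⁵ M. Cells are preincubated 24 h at 37 °C in 5% CO2, then exposed to the compound, diluted from a DMSO stock into medium with gentamicin, for 48 h. Adherent cells are fixed with cold TCA (final 10%) and suspension cells with TCA (final 16%). Cells are stained with 0.4% SRB in 1% acetic acid and bound dye is read at 515 nm. Percent growth inhibition is taken against control wells and time-zero plates.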

ACHN = experiment: Growth inhibition of human ACHN cells at 10^-5 M after 48 hrs by Sulforhodamine B assay relative to control; settings: read-out: GI; method in brief: as §2
SF-268 [1] = experiment: Growth inhibition of human SF268 cells at 10^-5 M after 48 hrs by Sulforhodamine B assay relative to control; settings: SF-268, 48 h, read-out: GI; method in brief: as §1
HT-29 = experiment: Growth inhibition of human HT-29 cells at 10^-5 M after 48 hrs by Sulforhodamine B assay relative to control; settings: HT-29, 48 h, read-out: GI; method in brief: as §2
KM12 = experiment: Growth inhibition of human KM12 cells at 10^-5 M after 48 hrs by Sulforhodamine B assay relative to control; settings: KM12, 48 h, read-out: GI; method in brief: as §2
786-0 = experiment: Growth inhibition of human 786-0 cells at 10^-5 M after 48 hrs by Sulforhodamine B assay relative to control; settings: 786-0, 48 h, read-out: GI; method in brief: as §2
NCI-H23 [2] = experiment: Growth inhibition of human NCI-H23 cells at 10^-5 M after 48 hrs by Sulforhodamine B assay relative to control; settings: NCI-H23, 48 h, read-out: GI; method in brief: as §1
MOLT-4 = experiment: Growth inhibition of human MOLT4 cells at 10^-5 M after 48 hrs by Sulforhodamine B assay relative to control; settings: MOLT-4, 48 h, read-out: GI; method in brief: as §1
A498 [3] = experiment: Growth inhibition of human A498 cells at 10^-5 M after 48 hrs by Sulforhodamine B assay relative to control; settings: A498, 48 h, read-out: GI; method in brief: as §2
OVCAR-8 = experiment: Growth inhibition of human OVCAR8 cells at 10^-5 M after 48 hrs by Sulforhodamine B assay relative to control; settings: OVCAR-8, 48 h, read-out: GI; method in brief: as §1
OVCAR-5 = experiment: Growth inhibition of human OVCAR5 cells at 10^-5 M after 48 hrs by Sulforhodamine B assay relative to control; settings: OVCAR-5, 48 h, read-out: GI; method in brief: as §1
SW-620 = experiment: Growth inhibition of human SW620 cells at 10^-5 M after 48 hrs by Sulforhodamine B assay relative to control; settings: SW-620, 48 h, read-out: GI; method in brief: as §1
SF-268 [4] = experiment: Growth inhibition of human SF268 cells after 48 hrs by Sulforhodamine B assay; settings: SF-268, 48 h
Method in brief: (§3)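 Cells were preincubated 24 h at 37 °C, 5% CO2, and a time-zero plate was TCA-fixed. Five concentrations were made by serial dilution from a DMSO stock (400-fold the top concentration) and incubated 48 h. Adherent cells were fixed with 10% final TCA and suspension cells with 16%. Plates were stained with 0.4% SRB and read at 515 nm. GI50 is the concentration giving 50% reduction in net protein increase versus control.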

MDA-MB-468 = experiment: Growth inhibition of human MDA-MB-468 cells after 48 hrs by Sulforhodamine B assay; settings: MDA-MB-468, 48 h; method in brief: as §3
PC-3 = experiment: Growth inhibition of human PC3 cells after 48 hrs by Sulforhodamine B assay; settings: PC-3, 48 h; method in brief: as §3
BT-549 = experiment: Growth inhibition of human BT549 cells after 48 hrs by Sulforhodamine B assay; settings: BT-549, 48 h
Method in brief: (§4)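 Five-concentration SRB assay using 10-fold or ½-log serial dilutions from a DMSO stock. Exposure is 48 h at 37 °C in 5% CO2 after 24 h preincubation. TCA fixation is followed by SRB staining and a reading at 515 nm. Percentage growth is computed from time-zero, control and treated absorbances. GI50 is the concentration where [(Ti−Tz)/(C−Tz)]×100 = 50, read from the plot against log concentration.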

A498 [5] = experiment: Growth inhibition of human A498 cells after 48 hrs by Sulforhodamine B assay; settings: A498, 48 h; method in brief: as §4
UACC-62 = experiment: Growth inhibition of human UACC62 cells after 48 hrs by Sulforhodamine B assay; settings: UACC-62, 48 h
Method in brief: (§5)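 Five-concentration stage in the […]-cell-line panel, using 10-fold or ½-log serial dilutions made from a DMSO stock (400-fold). Cells were preincubated 24 h at 37 °C, then drug-exposed 48 h. A time-zero plate was fixed with TCA at dosing, adherent cells were fixed with cold TCA (10% final), and protein was stained with SRB, absorbance 515 nm. GI50 was where [(Ti−Tz)/(C−Tz)]×100 = 50, from the percent growth vs log concentration plot, expressed as log10 GI50.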

NCI-H23 [6] = experiment: Growth inhibition of human NCI-H23 cells after 48 hrs by Sulforhodamine B assay; settings: NCI-H23, 48 h; method in brief: as §3
RXF 393 = experiment: Growth inhibition of human RXF393 cells after 48 hrs by Sulforhodamine B assay; settings: RXF 393, 48 h; method in brief: as §3
MCF7 = experiment: Growth inhibition of human MCF7 cells after 48 hrs by Sulforhodamine B assay; settings: MCF7, 48 h; method in brief: as §4
UO-31 = experiment: Growth inhibition of human UO31 cells after 48 hrs by Sulforhodamine B assay; settings: UO-31, 48 h; method in brief: as §5
OVCAR-3 = experiment: Growth inhibition of human OVCAR3 cells after 48 hrs by Sulforhodamine B assay; settings: OVCAR-3, 48 h; method in brief: as §3
K562 = experiment: Growth inhibition of human K562 cells after 48 hrs by Sulforhodamine B assay; settings: K562, 48 h; method in brief: as §4
MDA-MB-231 = experiment: Growth inhibition of human MDA-MB-231 cells after 48 hrs by Sulforhodamine B assay; settings: MDA-MB-231, 48 h; method in brief: as §4
NCI-H322M = experiment: Growth inhibition of human NCI-H322M cells after 48 hrs by Sulforhodamine B assay; method in brief: as §3
SK-MEL-5 = experiment: Growth inhibition of human SK-MEL-5 cells after 48 hrs by Sulforhodamine B assay; settings: SK-MEL-5, 48 h; method in brief: as §3
M14 = experiment: Growth inhibition of human M14 cells after 48 hrs by Sulforhodamine B assay; settings: M14, 48 h; method in brief: as §4
MDA-MB-435 = experiment: Growth inhibition of human MDA-MB-435 cells after 48 hrs by Sulforhodamine B assay; settings: MDA-MB-435, 48 h; method in brief: as §4
NCI-H460 = experiment: Growth inhibition of human NCI-H460 cells after 48 hrs by Sulforhodamine B assay; settings: NCI-H460, 48 h; method in brief: as §3

SMILES	inhibition of growth at 10 µM (SF-539) [%]	inhibition of growth at 10 µM (CCRF-CEM) [%]	inhibition of growth at 10 µM (ACHN) [%]	inhibition of growth at 10 µM (SF-268 [1]) [%]	inhibition of growth at 10 µM (HT-29) [%]	inhibition of growth at 10 µM (KM12) [%]	inhibition of growth at 10 µM (786-0) [%]	inhibition of growth at 10 µM (NCI-H23 [2]) [%]	inhibition of growth at 10 µM (MOLT-4) [%]	inhibition of growth at 10 µM (A498 [3]) [%]	inhibition of growth at 10 µM (OVCAR-8) [%]	inhibition of growth at 10 µM (OVCAR-5) [%]	inhibition of growth at 10 µM (SW-620) [%]	GI50 (SF-268 [4]) [µM]	GI50 (MDA-MB-468) [µM]	GI50 (PC-3) [µM]	GI50 (BT-549) [µM]	GI50 (A498 [5]) [µM]	GI50 (UACC-62) [µM]	GI50 (NCI-H23 [6]) [µM]	other results
Clc1nc(-c2ccccn2)nc2sc3c(c12)CCCCCC3	2.75	27.6	120	5.35	0.67	8.45	1.61	17.6	32.3	-18.4	12.9	-7.94	-2.34	–	–	–	–	–	–	–	–
O=c1[nH]c(-c2ccncc2)nc2sc3c(c12)CCCCCC3	–	–	–	–	–	–	–	–	–	–	–	–	–	> 100	> 100	> 100	> 100	> 100	> 100	> 100	GI50 (RXF 393): > 100 µM; GI50 (MCF7): > 100 µM; GI50 (UO-31): > 100 µM; GI50 (OVCAR-3): > 100 µM; GI50 (K562): > 100 µM; GI50 (MDA-MB-231): > 100 µM; GI50 (NCI-H322M): > 100 µM; GI50 (SK-MEL-5): > 100 µM; GI50 (M14): > 100 µM; GI50 (MDA-MB-435): > 100 µM; GI50 (NCI-H460): > 100 µM
NNc1nc(-c2ccccn2)nc2sc3c(c12)CCCCCC3	–	–	–	–	–	–	–	–	–	–	–	–	–	7.24	3.63	3.98	9.77	1.86	5.89	8.91	GI50 (RXF 393): 6.76 µM; GI50 (MCF7): 3.8 µM; GI50 (UO-31): 1.02 µM; GI50 (OVCAR-3): 5.37 µM; GI50 (K562): 3.8 µM; GI50 (MDA-MB-231): 12.6 µM; GI50 (NCI-H322M): 5.37 µM; GI50 (SK-MEL-5): 3.16 µM; GI50 (M14): 5.5 µM; GI50 (MDA-MB-435): 5.13 µM; GI50 (NCI-H460): 4.17 µM
c1ccc(N2CCN(c3nc(-c4ccccn4)nc4sc5c(c34)CCCCCC5)CC2)cc1	12.6	31	56.1	20.4	42	55	10.7	37	47.9	38.4	44.5	36.8	24	–	–	–	–	–	–	–	–
c1cc(-c2nc(N3CCOCC3)c3c4c(sc3n2)CCCCCC4)ccn1	15.8	2.07	17.1	4.06	17.6	19.6	32.9	8.29	24.5	33.7	15.3	-1.32	-9.82	–	–	–	–	–	–	–	–
CN1CCN(c2nc(-c3ccccn3)nc3sc4c(c23)CCCCCC4)CC1	37.4	5.41	4.94	-1.9	5.9	8.11	10	16	7.6	34.8	-1.5	2.04	-1.34	–	–	–	–	–	–	–	–

Source: ChEMBL document CHEMBL2375304, “Synthesis and anticancer activity of novel 2-pyridyl hexahyrocyclooctathieno[2,3-d]pyrimidine derivatives” (2013)
